Test results taken from ChEMBL document CHEMBL4011617, “Ugi Reaction-Derived α-Acyl Aminocarboxamides Bind to Phosphatidylinositol 3-Kinase-Related Kinases, Inhibit HSF1-Dependent Heat Shock Response, and Induce Apoptosis in Multiple Myeloma Cells” (J Med Chem, 2017).
Active and inactive are the calls of the source. No cut-off for these calls is given here.

Tests used:
INA-6 [1] = experiment: Inhibition of heat shock response in human INA-6 cells assessed as reduction in HSF-1 mediated upregulation of the heat shock protein HSP72 at 50 uM preincubated for 4 hrs followed by HSP90 inhibitor and HSR inducer NVP-AUY922 addition measured after 4 hrs by ELISA; format: functional, cell-based
Procedure, shortened: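 HSP72 quantified by ELISA in the same protein lysates used for Western blots. INA-6 cells received compound for 4 h, then NVP-AUY922 co-treatment for 4 h more to stimulate HSF1. DMSO-only and NVP-AUY922-only cells served as negative and positive controls.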

INA-6 [2] = experiment: Inhibition of heat shock response in human INA-6 cells assessed as reduction in HSF-1 mediated upregulation of the heat shock protein HSP27 at 50 uM preincubated for 4 hrs followed by HSP90 inhibitor and HSR inducer NVP-AUY922 addition measured after 4 hrs by Western blot method; format: functional, cell-based
Procedure, shortened: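 INA-6 myeloma cells pretreated with test compound for 4 h, then co-treated with the HSP90 inhibitor/HSR inducer NVP-AUY922 for a further 4 h. Cells harvested; HSP72, HSP27, HSF1 or phospho-HSF1 probed by Western blot with β-actin as loading control. DMSO-only cells were the negative control; NVP-AUY922-only cells were the positive control.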

[3] = molecular target: MICOS complex subunit MIC60 (Homo sapiens) (UniProt Q16891); experiment: Binding affinity to MICOS complex subunit MIC60 in human INA-6 cells after 3 hrs by nanoLC-MS/MS method; format: cell-based
Procedure, shortened: (§1)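 The biotinylated inhibitor was loaded on streptavidin beads, with empty beads as the control. Eluates were trypsin-digested and run by nanoLC-MS/MS. Inhibitor/control ratios came from label-free quantification, taken as medians of five biological replicates. Enrichment was called at Benjamini-Hochberg-adjusted limma p < 0.02.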

[4] = molecular target: CCR4-NOT transcription complex subunit 2 (Homo sapiens) (UniProt Q9NZN8); experiment: Binding affinity to CCR4-NOT transcription complex subunit 2 in human INA-6 cells after 3 hrs by nanoLC-MS/MS method; format: cell-based; procedure, shortened: as §1
[5] = molecular target: CCR4-NOT transcription complex subunit 6-like (Homo sapiens) (UniProt Q96LI5); experiment: Binding affinity to CCR4-NOT transcription complex subunit 6-like in human INA-6 cells after 3 hrs by nanoLC-MS/MS method; format: cell-based; procedure, shortened: as §1
[6] = molecular target: CCR4-NOT transcription complex subunit 7 (Homo sapiens) (UniProt Q9UIV1); experiment: Binding affinity to CCR4-NOT transcription complex subunit 7 in human INA-6 cells after 3 hrs by nanoLC-MS/MS method; format: cell-based; procedure, shortened: as §1
[7] = molecular target: CCR4-NOT transcription complex subunit 3 (Homo sapiens) (UniProt O75175); experiment: Binding affinity to CCR4-NOT transcription complex subunit 3 in human INA-6 cells after 3 hrs by nanoLC-MS/MS method; format: cell-based; procedure, shortened: as §1
[8] = molecular target: CCR4-NOT transcription complex subunit 10 (Homo sapiens) (UniProt Q9H9A5); experiment: Binding affinity to CCR4-NOT transcription complex subunit 10 in human INA-6 cells after 3 hrs by nanoLC-MS/MS method; format: cell-based; procedure, shortened: as §1
[9] = molecular target: CCR4-NOT transcription complex subunit 11 (Homo sapiens) (UniProt Q9UKZ1); experiment: Binding affinity to CCR4-NOT transcription complex subunit 11 in human INA-6 cells after 3 hrs by nanoLC-MS/MS method; format: cell-based; procedure, shortened: as §1
[10] = molecular target: Survival motor neuron protein (Homo sapiens) (UniProt Q16637); experiment: Binding affinity to survival motor neuron protein in human INA-6 cells after 3 hrs by nanoLC-MS/MS method; format: cell-based; procedure, shortened: as §1
[11] = molecular target: Gem-associated protein 7 (Homo sapiens) (UniProt Q9H840); experiment: Binding affinity to GEMIN7 in human INA-6 cells after 3 hrs by nanoLC-MS/MS method; format: cell-based; procedure, shortened: as §1
[12] = molecular target: Mitogen-activated protein kinase kinase kinase 5 (Homo sapiens) (UniProt Q99683); experiment: Binding affinity to MAP3K5 in human INA-6 cells after 3 hrs by nanoLC-MS/MS method; format: cell-based; procedure, shortened: as §1
[13] = molecular target: Mitogen-activated protein kinase kinase kinase 6 (Homo sapiens) (UniProt O95382); experiment: Binding affinity to MAP3K6 in human INA-6 cells after 3 hrs by nanoLC-MS/MS method; format: cell-based; procedure, shortened: as §1
Peflin (Homo sapiens) = Peflin (Homo sapiens) (UniProt Q9UBV8); experiment: Binding affinity to PEF1 protein in human INA-6 cells after 3 hrs by nanoLC-MS/MS method; format: cell-based; procedure, shortened: as §1
[14] = molecular target: Serine/threonine-protein phosphatase 6 catalytic subunit (Homo sapiens) (UniProt O00743); experiment: Binding affinity to serine/threonine-protein phosphatase 6 catalytic subunit in human INA-6 cells after 3 hrs by nanoLC-MS/MS method; format: cell-based; procedure, shortened: as §1
[15] = molecular target: Serine/threonine-protein phosphatase 6 regulatory subunit 3 (Homo sapiens) (UniProt Q5H9R7); experiment: Binding affinity to serine/threonine-protein phosphatase 6 regulatory subunit 3 in human INA-6 cells after 3 hrs by nanoLC-MS/MS method; format: cell-based; procedure, shortened: as §1
[16] = molecular target: DNA-dependent protein kinase catalytic subunit (Homo sapiens) (UniProt P78527); experiment: Binding affinity to PRKDC protein in human INA-6 cells after 3 hrs by nanoLC-MS/MS method; format: cell-based; procedure, shortened: as §1
[17] = molecular target: Serine-protein kinase ATM (Homo sapiens) (UniProt Q13315); experiment: Binding affinity to ATM protein in human INA-6 cells after 3 hrs by nanoLC-MS/MS method; format: cell-based; procedure, shortened: as §1
[18] = molecular target: Serine/threonine-protein kinase ATR (Homo sapiens) (UniProt Q13535); experiment: Binding affinity to ATR protein in human INA-6 cells after 3 hrs by nanoLC-MS/MS method; format: cell-based; procedure, shortened: as §1
[19] = molecular target: Exportin-T (Homo sapiens) (UniProt O43592); experiment: Binding affinity to XPOT protein in human INA-6 cells after 3 hrs by nanoLC-MS/MS method; format: cell-based; procedure, shortened: as §1
[20] = molecular target: Serine/threonine-protein phosphatase 6 regulatory subunit 1 (Homo sapiens) (UniProt Q9UPN7); experiment: Binding affinity to PP6R1 protein in human INA-6 cells after 3 hrs by nanoLC-MS/MS method; format: cell-based; procedure, shortened: as §1
[21] = molecular target: Serine/threonine-protein phosphatase 6 regulatory subunit 2 (Homo sapiens) (UniProt O75170); experiment: Binding affinity to PP6R2 protein in human INA-6 cells after 3 hrs by nanoLC-MS/MS method; format: cell-based; procedure, shortened: as §1
[22] = molecular target: Protein CIP2A (Homo sapiens) (UniProt Q8TCG1); experiment: Binding affinity to CIP2A protein in human INA-6 cells after 3 hrs by nanoLC-MS/MS method; format: cell-based; procedure, shortened: as §1
[23] = molecular target: CCR4-NOT transcription complex subunit 9 (Homo sapiens) (UniProt Q92600); experiment: Binding affinity to RCD1 protein in human INA-6 cells after 3 hrs by nanoLC-MS/MS method; format: cell-based; procedure, shortened: as §1
[24] = molecular target: Brefeldin A-inhibited guanine nucleotide-exchange protein 2 (Homo sapiens) (UniProt Q9Y6D5); experiment: Binding affinity to BIG2 protein in human INA-6 cells after 3 hrs by nanoLC-MS/MS method; format: cell-based; procedure, shortened: as §1
[25] = molecular target: Conserved oligomeric Golgi complex subunit 1 (Homo sapiens) (UniProt Q8WTW3); experiment: Binding affinity to COG1 in human INA-6 cells after 3 hrs by nanoLC-MS/MS method; format: cell-based; procedure, shortened: as §1
[26] = molecular target: Conserved oligomeric Golgi complex subunit 4 (Homo sapiens) (UniProt Q9H9E3); experiment: Binding affinity to COG4 in human INA-6 cells after 3 hrs by nanoLC-MS/MS method; format: cell-based; procedure, shortened: as §1
[27] = molecular target: Conserved oligomeric Golgi complex subunit 7 (Homo sapiens) (UniProt P83436); experiment: Binding affinity to COG7 in human INA-6 cells after 3 hrs by nanoLC-MS/MS method; format: cell-based; procedure, shortened: as §1

Serine/threonine-protein phosphatase 6 regulatory subunit 2 (Homo sapiens), sequence (O75170 whole entry): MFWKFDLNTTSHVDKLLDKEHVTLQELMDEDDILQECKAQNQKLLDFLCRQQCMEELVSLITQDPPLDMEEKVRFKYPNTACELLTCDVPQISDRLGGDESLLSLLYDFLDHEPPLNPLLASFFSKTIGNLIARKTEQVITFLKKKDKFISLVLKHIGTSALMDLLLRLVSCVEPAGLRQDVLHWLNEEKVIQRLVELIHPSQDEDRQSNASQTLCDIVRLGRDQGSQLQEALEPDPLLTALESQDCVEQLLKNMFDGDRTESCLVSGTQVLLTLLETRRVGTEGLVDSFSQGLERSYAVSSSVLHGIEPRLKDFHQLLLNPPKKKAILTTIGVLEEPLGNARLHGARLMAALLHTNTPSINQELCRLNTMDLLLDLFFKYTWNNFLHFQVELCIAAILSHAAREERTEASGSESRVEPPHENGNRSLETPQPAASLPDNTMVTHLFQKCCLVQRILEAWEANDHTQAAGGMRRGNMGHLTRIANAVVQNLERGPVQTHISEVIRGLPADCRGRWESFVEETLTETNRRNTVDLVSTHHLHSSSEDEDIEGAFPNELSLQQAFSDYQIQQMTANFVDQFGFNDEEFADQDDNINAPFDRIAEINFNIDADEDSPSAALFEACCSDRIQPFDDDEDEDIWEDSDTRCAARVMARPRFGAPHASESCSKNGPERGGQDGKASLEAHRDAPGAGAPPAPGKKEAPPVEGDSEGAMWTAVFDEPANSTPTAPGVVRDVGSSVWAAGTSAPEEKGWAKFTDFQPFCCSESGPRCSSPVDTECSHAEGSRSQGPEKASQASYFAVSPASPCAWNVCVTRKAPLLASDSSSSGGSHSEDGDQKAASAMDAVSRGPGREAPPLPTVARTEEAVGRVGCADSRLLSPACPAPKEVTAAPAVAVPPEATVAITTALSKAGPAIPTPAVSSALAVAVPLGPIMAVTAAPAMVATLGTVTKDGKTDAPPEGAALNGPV
Conserved oligomeric Golgi complex subunit 1 (Homo sapiens), sequence (Q8WTW3 whole entry, one chain of several): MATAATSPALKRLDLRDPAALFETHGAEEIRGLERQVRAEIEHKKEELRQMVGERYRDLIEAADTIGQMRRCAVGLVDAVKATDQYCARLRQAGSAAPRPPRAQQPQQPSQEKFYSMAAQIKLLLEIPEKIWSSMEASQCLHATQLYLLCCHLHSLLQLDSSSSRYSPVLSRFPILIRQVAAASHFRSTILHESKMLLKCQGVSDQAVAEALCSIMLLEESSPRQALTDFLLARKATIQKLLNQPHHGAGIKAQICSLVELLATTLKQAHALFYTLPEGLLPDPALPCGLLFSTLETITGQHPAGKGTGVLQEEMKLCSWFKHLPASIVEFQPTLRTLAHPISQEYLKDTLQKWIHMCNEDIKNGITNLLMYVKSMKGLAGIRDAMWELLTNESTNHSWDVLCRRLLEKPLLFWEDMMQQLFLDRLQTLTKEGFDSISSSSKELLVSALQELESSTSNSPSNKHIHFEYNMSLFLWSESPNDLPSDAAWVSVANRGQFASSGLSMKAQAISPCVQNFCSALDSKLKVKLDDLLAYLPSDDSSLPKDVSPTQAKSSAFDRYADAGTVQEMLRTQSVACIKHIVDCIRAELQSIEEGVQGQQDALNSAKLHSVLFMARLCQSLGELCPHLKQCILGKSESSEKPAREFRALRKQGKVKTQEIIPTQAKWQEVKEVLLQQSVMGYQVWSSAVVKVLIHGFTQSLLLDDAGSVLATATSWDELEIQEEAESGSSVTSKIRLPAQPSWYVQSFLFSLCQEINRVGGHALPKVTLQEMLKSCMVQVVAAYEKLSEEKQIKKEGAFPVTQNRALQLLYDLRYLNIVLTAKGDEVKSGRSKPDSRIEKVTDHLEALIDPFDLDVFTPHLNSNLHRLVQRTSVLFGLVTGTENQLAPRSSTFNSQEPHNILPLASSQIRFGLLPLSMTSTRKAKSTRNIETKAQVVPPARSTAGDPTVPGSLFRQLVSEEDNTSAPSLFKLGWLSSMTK
Serine/threonine-protein kinase ATR (Homo sapiens), sequence (Q13535 whole entry, looked up): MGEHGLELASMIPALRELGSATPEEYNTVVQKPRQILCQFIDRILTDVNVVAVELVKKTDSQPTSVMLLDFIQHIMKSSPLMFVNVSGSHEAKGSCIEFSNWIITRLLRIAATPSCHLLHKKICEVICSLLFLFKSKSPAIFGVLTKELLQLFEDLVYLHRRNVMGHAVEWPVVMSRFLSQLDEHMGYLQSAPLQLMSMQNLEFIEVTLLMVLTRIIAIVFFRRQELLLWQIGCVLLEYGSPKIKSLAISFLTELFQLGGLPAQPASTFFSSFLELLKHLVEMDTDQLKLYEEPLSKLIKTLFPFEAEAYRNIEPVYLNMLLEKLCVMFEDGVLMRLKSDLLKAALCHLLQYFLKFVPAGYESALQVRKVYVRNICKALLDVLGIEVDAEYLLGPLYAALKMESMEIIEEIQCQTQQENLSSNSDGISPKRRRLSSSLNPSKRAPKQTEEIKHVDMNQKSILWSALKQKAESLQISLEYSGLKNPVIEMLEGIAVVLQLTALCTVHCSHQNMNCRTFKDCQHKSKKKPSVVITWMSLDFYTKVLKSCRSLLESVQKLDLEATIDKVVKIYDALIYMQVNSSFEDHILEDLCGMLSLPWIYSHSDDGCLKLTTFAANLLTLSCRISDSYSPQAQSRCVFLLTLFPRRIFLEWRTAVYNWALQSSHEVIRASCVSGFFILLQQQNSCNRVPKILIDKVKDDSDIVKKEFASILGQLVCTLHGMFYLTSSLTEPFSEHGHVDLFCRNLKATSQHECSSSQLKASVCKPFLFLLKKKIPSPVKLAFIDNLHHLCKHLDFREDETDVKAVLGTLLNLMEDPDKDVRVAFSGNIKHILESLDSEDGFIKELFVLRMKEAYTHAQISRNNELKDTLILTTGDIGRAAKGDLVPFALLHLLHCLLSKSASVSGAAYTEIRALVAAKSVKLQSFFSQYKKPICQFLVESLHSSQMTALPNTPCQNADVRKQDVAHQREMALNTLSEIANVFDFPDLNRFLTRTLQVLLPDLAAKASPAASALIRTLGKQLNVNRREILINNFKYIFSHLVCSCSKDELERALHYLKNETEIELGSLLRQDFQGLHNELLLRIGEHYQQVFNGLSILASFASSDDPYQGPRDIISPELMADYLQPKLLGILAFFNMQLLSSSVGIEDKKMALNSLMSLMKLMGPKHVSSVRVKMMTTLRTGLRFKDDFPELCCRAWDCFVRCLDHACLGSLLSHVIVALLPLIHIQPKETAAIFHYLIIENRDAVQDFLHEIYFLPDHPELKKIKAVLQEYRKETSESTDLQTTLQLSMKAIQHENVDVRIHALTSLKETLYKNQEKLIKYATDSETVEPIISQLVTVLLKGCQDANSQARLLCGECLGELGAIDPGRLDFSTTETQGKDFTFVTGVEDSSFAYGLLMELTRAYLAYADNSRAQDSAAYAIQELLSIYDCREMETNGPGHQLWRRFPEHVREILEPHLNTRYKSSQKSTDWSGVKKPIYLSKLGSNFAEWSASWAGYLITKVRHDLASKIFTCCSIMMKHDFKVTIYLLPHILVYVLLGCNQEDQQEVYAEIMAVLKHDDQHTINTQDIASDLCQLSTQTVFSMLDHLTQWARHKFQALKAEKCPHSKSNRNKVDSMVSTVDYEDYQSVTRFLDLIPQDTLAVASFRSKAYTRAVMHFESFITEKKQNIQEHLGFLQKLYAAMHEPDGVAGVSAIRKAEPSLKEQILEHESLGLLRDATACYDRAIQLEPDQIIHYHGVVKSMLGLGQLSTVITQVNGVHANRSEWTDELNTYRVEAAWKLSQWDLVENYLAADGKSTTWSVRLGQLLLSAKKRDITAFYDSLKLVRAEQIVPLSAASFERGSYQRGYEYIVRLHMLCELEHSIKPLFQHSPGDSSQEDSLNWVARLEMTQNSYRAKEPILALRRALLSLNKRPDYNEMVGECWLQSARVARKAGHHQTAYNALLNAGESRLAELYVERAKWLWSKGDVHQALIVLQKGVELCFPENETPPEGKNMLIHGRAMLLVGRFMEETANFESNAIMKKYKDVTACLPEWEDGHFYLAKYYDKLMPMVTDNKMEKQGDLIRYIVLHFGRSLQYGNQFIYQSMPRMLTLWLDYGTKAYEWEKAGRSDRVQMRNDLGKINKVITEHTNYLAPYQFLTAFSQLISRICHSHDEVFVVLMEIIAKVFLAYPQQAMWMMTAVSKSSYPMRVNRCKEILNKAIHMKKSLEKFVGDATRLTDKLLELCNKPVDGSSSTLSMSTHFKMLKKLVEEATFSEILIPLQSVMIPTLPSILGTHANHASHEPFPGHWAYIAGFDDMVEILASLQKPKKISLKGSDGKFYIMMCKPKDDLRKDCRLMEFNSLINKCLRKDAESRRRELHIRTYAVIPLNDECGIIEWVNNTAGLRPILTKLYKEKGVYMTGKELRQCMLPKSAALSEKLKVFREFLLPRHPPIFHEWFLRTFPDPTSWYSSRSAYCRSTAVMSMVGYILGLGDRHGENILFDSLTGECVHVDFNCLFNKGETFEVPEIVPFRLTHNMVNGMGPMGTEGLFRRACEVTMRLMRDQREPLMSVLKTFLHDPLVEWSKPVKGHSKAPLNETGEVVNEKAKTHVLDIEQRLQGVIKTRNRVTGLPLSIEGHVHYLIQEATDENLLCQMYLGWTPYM
Gem-associated protein 7 (Homo sapiens), sequence (Q9H840 whole entry): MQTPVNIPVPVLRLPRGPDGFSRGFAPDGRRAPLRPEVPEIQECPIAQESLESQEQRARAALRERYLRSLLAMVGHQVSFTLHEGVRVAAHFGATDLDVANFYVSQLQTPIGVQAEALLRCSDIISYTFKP
Peflin (Homo sapiens), sequence (Q9UBV8 whole entry): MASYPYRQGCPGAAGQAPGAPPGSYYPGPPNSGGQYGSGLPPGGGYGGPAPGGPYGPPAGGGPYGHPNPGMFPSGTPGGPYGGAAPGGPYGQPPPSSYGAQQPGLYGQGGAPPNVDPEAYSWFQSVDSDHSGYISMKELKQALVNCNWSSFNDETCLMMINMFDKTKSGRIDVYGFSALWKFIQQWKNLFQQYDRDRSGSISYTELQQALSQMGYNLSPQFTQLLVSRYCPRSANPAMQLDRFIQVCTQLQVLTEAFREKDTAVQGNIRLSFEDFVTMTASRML

Activity [3] | Activity [4] | Activity [5] | Activity [6] | Activity [7] | Activity [8] | Activity [9] | Activity [11] | Activity [12] | Activity [13] | Activity (Peflin (Homo sapiens)) | Activity [14] | Activity [15] | Activity [16] | Activity [17] | Activity [18] | Activity [19] | SMILES | HSP72 upregulation inhibition (active/not active) (INA-6 [1]) | activity call (active/not active) for inhibition of HSP27 upregulation (INA-6 [2]) | Activity [10] | other results
Active | Active | Active | Active | Active | Active | Active | Active | Active | Active | Active | Active | Active | Active | Active | Active | Active | O=C(CCCC[C@@H]1SC[C@@H]2NC(=O)N[C@@H]21)NCCOCCOCCNCCOc1ccc(C(C(=O)NCc2ccccc2)N(C(=O)CCc2ccc(O)cc2)C2CC2)cc1 (mixture of isomers) | inactive | inactive | Active | Activity [20]: Active; Activity [21]: Active; Activity [22]: Active; Activity [23]: Active; Activity [24]: Active; Activity [25]: Active; Activity [26]: Active; Activity [27]: Active
Active | Active | Active | Active | Active | Active | Active | Active | Active | Active | Active | Active | Active | Active | Active | Active | Active | O=C(CCCC[C@@H]1SC[C@@H]2NC(=O)N[C@@H]21)NCCOCCOCCNCCOc1ccc(C(C(=O)NCc2ccccc2)N(C(=O)CCc2ccccc2)C2CC2)cc1 (mixture of isomers) | inactive | inactive | Active | Activity [20]: Active; Activity [21]: Active; Activity [22]: Active; Activity [23]: Active; Activity [24]: Active; Activity [25]: Active; Activity [26]: Active; Activity [27]: Active
